The values that follow come from ChEMBL document CHEMBL1134776, “Novel azo derivatives as prodrugs of 5-aminosalicylic acid and amino derivatives with potent platelet activating factor antagonist activity” (J Med Chem, 2001).

Assay type in all cases: functional
The species named for test [1] is Rattus norvegicus. The experiment in a line: Dose required to reduce the lowering of the arterial blood pressure caused by PAF by 50 %. The conditions noted are these: read-out: ID50 (the source's name). In a few lines:
(§1)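 Male Sprague-Dawley rats (180–220 g) were anesthetized with pentobarbital (50 mg/kg ip), and blood pressure was recorded from the left carotid artery. Compound in saline (1 mL/kg) was given iv via a femoral vein 3 min before PAF (0.5 µg/kg iv). ID50 came from linear regression of one curve with ≥4 doses (15–85% inhibition), each point the mean of ≥2 experiments.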

Another test is filed under the species Oryctolagus cuniculus. The experiment in a line: Concentration required to inhibit PAF-induced maximum aggregation by 50%. The procedure, abridged:
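Platelet-rich plasma was prepared by centrifuging blood at 250 g for 10 min at 4 °C, then diluted with platelet-poor plasma (3000g, 10 min) to 3.5 × 10^5 platelets/mm3. Aggregation was induced with C18-PAF (1.5 × 10^-8 M) and read in an aggregometer as maximum aggregation. IC50 came from linear regression of one curve with ≥4 points (15–85% inhibition), each point the mean of 1–3 experiments.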

Test [2] concerns Rattus norvegicus. The experiment in a line: Dose required to reduce the lowering of the arterial blood pressure caused by PAF by 50 % in rats intravenously. The conditions noted are these: iv, read-out: ID50 (the source's name). The procedure, abridged: as §1
Test [3] is filed under the species Rattus norvegicus. The test can be described thus: % of rats exhibiting diarrhea. The procedure, abridged: (§2)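 Female Wistar rats (180–220 g) were fasted overnight and given 30 mg TNBS in 0.25 mL 50% ethanol intrarectally by cannula inserted 8 cm, under anesthesia. Compounds were dosed orally in 1% methylcellulose for 5 days before induction and 24 h after. Colons were removed at 48 h and blind-scored 0–10 for macroscopic damage. Diarrhea was analyzed by χ2, means by ANOVA, and scores by Mann–Whitney.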

For test [4], the species on record is Rattus norvegicus. The experiment in a line: Damage to the colon observed after 48 hr after colitis induction in rats. In a few lines:
as §2

The species entered for test [5] is Rattus norvegicus. The test can be described thus: Effect of compound on LTB4 production was measured in rat. In a few lines:
as §2

For test [6], the species on record is Rattus norvegicus. The experiment in a line: Effect of compound on myeloperoxidase activity was evaluated in rat. The procedure, abridged:
as §2

The species entered for test [7] is Rattus norvegicus. The test can be described thus: Colonic weight was measured in rats. The procedure, abridged:
as §2

The IC50 is the concentration that inhibits the measured activity by half. High values mean lower potency, low ones higher potency. Consider `C/C(=C\C(=O)N1CCC(Cn2c(C)nc3cnccc32)CC1)c1ccc(N)cc1`, for which, in the test filed under Rattus norvegicus [1], the ED50 turned out to be 0.17 mg/kg. The midpoint of inhibition in the test filed under Oryctolagus cuniculus, the IC50, lay at 60 nM.
On the same counts, the results for `Cc1nc2cnccc2n1CC1CCN(C(=O)/C=C(\c2ccccc2)c2ccc(N)cc2)CC1` are 0.01 mg/kg and 5 nM.
Turning to `CCOC(=O)[C@H](CC(C)C)N(C(=O)c1ccc(/N=N\c2ccc(O)c(C(=O)O)c2)cc1)S(=O)(=O)c1ccc(Cn2c(C)nc3cnccc32)cc1`, in the test listed under Rattus norvegicus [1], the ED50 came out at 0.47 mg/kg. For the same molecule, the 50% inhibitory concentration (IC50) in the test filed under Oryctolagus cuniculus came to 1470 nM.
On to `Cc1nc2cnccc2n1Cc1ccc(S(=O)(=O)N(C)c2cccc(N)c2)cc1`, for which the ED50 with Rattus norvegicus [2] was determined as 0.22 mg/kg. The molecule also had an IC50 in the test listed under Oryctolagus cuniculus of 300 nM.
On the same counts, the results for `CCOC(=O)[C@H](Cc1ccc(N)cc1)NS(=O)(=O)c1ccc(Cn2c(C)nc3cnccc32)cc1` are 0.19 mg/kg and 740 nM.
As for `CCOC(=O)[C@H](Cc1ccc(N)cc1)NC(=O)N1CCC(Cn2c(C)nc3cnccc32)CC1`, the ED50 in the test listed under Rattus norvegicus [1] stood at 1.13 mg/kg. In addition, the IC50 in the test listed under Oryctolagus cuniculus was 32 nM.
In the test listed under Oryctolagus cuniculus, `CCOC[C@H](CC(C)C)N(Cc1ccc(N)cc1)S(=O)(=O)c1ccc(Cn2c(C)nc3cnccc32)cc1` showed an IC50 of 16 nM.
On to `Cc1nc2cnccc2n1CC1CCN(C(=O)/C=C(\c2ccccc2)c2ccc(/N=N\c3ccc(O)c(C(=O)O)c3)cc2)CC1`, for which the midpoint of inhibition in the test filed under Oryctolagus cuniculus, the IC50, lay at 7300 nM.
With `CCOC(=O)[C@H](CC(C)C)N(Cc1ccc(/N=N\c2ccc(O)c(C(=O)O)c2)cc1)S(=O)(=O)c1ccc(Cn2c(C)nc3cnccc32)cc1`, the ED50 in the test listed under Rattus norvegicus [1] was determined as 1.31 mg/kg. Moreover, the IC50 in the test listed under Oryctolagus cuniculus was found to be 490 nM.
With `Cc1nc2cnccc2n1CC1CCN(C(=O)/C=C(/c2ccccc2)c2ccc(/N=N\c3ccc(O)c(C(=O)O)c3)cc2)CC1`, the ED50 in the test listed under Rattus norvegicus [1] worked out at 2.81 mg/kg. This molecule also yielded an Animals in the test listed under Rattus norvegicus [3] below 25%. In addition, in the test filed under Rattus norvegicus [4], the Damage score was <7.5 0-10. In the test listed under Rattus norvegicus [5], the Production is <4.5 ng (g of tissue)-1. The Activity in the test listed under Rattus norvegicus [6] is <445.9 U (g of tissue)-1. For the same molecule, the Colonic weight in the test filed under Rattus norvegicus [7] was below 149.6 mg/cm. In the test filed under Oryctolagus cuniculus, this molecule came in with an IC50 of 4100 nM.
In the test filed under Oryctolagus cuniculus, `Cc1nc2cnccc2n1CC1CCN(C(=O)CN(C)C(=O)c2ccc(N)cc2)CC1` came in with an IC50 of 1270 nM. This lies in the single-digit micromolar range.
`CCOC(=O)NC(CC(=O)N1CCC(Cn2c(C)nc3cnccc32)CC1)c1ccc(N)cc1` (stereo unspecified): the ED50 in the test filed under Rattus norvegicus [1] was found to be 0.13 mg/kg. The same molecule returned an IC50 in the test filed under Oryctolagus cuniculus of 270 nM.
In the test listed under Oryctolagus cuniculus, `Cc1nc2cnccc2n1CC1CCN(C(=O)CC(C)(C)c2ccc(N)cc2)CC1` had an IC50 of 19 nM.
For the molecule `Cc1nc2cnccc2n1CC1CCN(C(=O)/C=C/c2ccc(N)cc2)CC1`, the ED50 in the test filed under Rattus norvegicus [1] is 1.23 mg/kg. This molecule also gave an IC50 in the test listed under Oryctolagus cuniculus of 1200 nM.
The matching figures for `Cc1nc2cnccc2n1CC1CCN(C(=O)C(C)c2ccc(N)cc2)CC1` (stereo unspecified): 1.47 mg/kg and 430 nM.
As for `CCOC(=O)[C@H](CC(C)C)N(C(=O)c1ccc(N)cc1)S(=O)(=O)c1ccc(Cn2c(C)nc3cnccc32)cc1`, the IC50 in the test listed under Oryctolagus cuniculus was 30 nM.
As for `Cc1nc2cnccc2n1CC1CCN(C(=O)CC(NC(=O)c2ccc(N)cc2)c2ccccc2)CC1` (stereo unspecified), the ED50 in the test filed under Rattus norvegicus [1] was 0.19 mg/kg. The same molecule displayed an IC50 in the test filed under Oryctolagus cuniculus of 2200 nM.
The matching figures for `CCOC(=O)C(CC(=O)N1CCC(Cn2c(C)nc3cnccc32)CC1)c1ccc(N)cc1` (stereo unspecified): 0.56 mg/kg and 74 nM.
Consider `O=C(O)c1cc(/N=N/c2ccc(S(=O)(=O)Nc3ccccn3)cc2)ccc1O` [SULFASALAZINE], for which the Animals in the test listed under Rattus norvegicus [3] is reported as 62.5%. Moreover, in the test filed under Rattus norvegicus [4], the Damage score is given as 8 0-10. Further, the Activity in the test filed under Rattus norvegicus [6] is listed as 683.3 U (g of tissue)-1. In the test filed under Rattus norvegicus [7], the Colonic weight came to 154.4 mg/cm. In addition, the IC50 in the test filed under Oryctolagus cuniculus was above 200000 nM.
In the test filed under Oryctolagus cuniculus, `CCOC(=O)N(CC(=O)N1CCC(Cn2c(C)nc3cnccc32)CC1)c1ccc(N)cc1` displayed an IC50 of 250 nM. This counts as sub-micromolar.
On to `CCOC[C@H](CC(C)C)N(Cc1ccc(/N=N\c2ccc(O)c(C(=O)O)c2)cc1)S(=O)(=O)c1ccc(Cn2c(C)nc3cnccc32)cc1`, for which the ED50 in the test listed under Rattus norvegicus [1] came out at 2.51 mg/kg. The same molecule registered an IC50 in the test filed under Oryctolagus cuniculus of 400 nM.
For the molecule `CCOC(=O)[C@H](CC(C)C)N(Cc1ccc(N)cc1)S(=O)(=O)c1ccc(Cn2c(C)nc3cnccc32)cc1`, the midpoint of inhibition in the test filed under Oryctolagus cuniculus, the IC50, lay at 12 nM. That is a double-digit nanomolar value.
For the molecule `Cc1nc2cnccc2n1Cc1ccc(S(=O)(=O)N[C@@H](CC(C)C)C(=O)NCc2ccc(N)cc2)cc1`, in the test with Rattus norvegicus [2], the ED50 came to 0.075 mg/kg. The same molecule yielded an IC50 in the test filed under Oryctolagus cuniculus of 120 nM.
The matching figures for `Cc1nc2cnccc2n1CC1CCN(C(=O)CN(CC(C)C)S(=O)(=O)c2ccc(N)cc2)CC1`: 0.029 mg/kg and 610 nM.
`Cc1nc2cnccc2n1CC1CCN(C(=O)CC(C)(C)c2ccc(/N=N\c3ccc(O)c(C(=O)O)c3)cc2)CC1`: the ED50 in the test listed under Rattus norvegicus [1] amounted to 0.11 mg/kg. The molecule also yielded an IC50 in the test listed under Oryctolagus cuniculus of 1600 nM.
For `CCOC[C@H](CC(C)C)N(C(=O)c1ccc(N)cc1)S(=O)(=O)c1ccc(Cn2c(C)nc3cnccc32)cc1`, the ED50 with Rattus norvegicus [2] is 0.3 mg/kg. This molecule displayed an IC50 in the test filed under Oryctolagus cuniculus of 1280 nM.
For `Cc1nc2cnccc2n1CC1CCN(C(=O)NCc2ccc(N)cc2)CC1`, in the test filed under Rattus norvegicus [1], the ED50 turned out to be 2.42 mg/kg. In the test listed under Oryctolagus cuniculus, the IC50 was found to be 1550 nM.
On the same counts, the results for `Cc1nc2cnccc2n1CC1CCN(C(=O)CC(C)c2ccc(N)cc2)CC1` (stereo unspecified) are 0.24 mg/kg and 11 nM.
The matching figures for `Cc1nc2cnccc2n1CC1CCN(C(=O)CC(Nc2ccc(N)cc2)c2ccccc2)CC1` (stereo unspecified): 0.11 mg/kg and 29 nM.
The matching figures for `CCOC(=O)[C@H](CC(C)C)N(Cc1cccc(N)c1)S(=O)(=O)c1ccc(Cn2c(C)nc3cnccc32)cc1`: 0.043 mg/kg and 17 nM.
In the case of `Cc1nc2cnccc2n1CC1CCN(C(=O)CN(c2ccccc2)S(=O)(=O)c2ccc(/N=N\c3ccc(O)c(C(=O)O)c3)cc2)CC1`, the ED50 in the test listed under Rattus norvegicus [1] was found to be 0.19 mg/kg. In addition, the IC50 in the test listed under Oryctolagus cuniculus was determined as 4010 nM.
Turning to `Cc1nc2cnccc2n1CC1CCN(C(=O)/C=C(/c2ccccc2)c2cccc(N)c2)CC1`, in the test filed under Oryctolagus cuniculus, the midpoint of inhibition, the IC50, lay at 190 nM. This counts as sub-micromolar.
`O=C(O)CCNC(=O)c1ccc(/N=N/c2ccc(O)c(C(=O)O)c2)cc1` [BALSALAZIDE] gave an IC50 in the test filed under Oryctolagus cuniculus above 200000 nM.
In turn, `Cc1nc2cnccc2n1CC1CCN(C(=O)CN(c2ccccc2)S(=O)(=O)c2ccc(N)cc2)CC1` displayed an IC50 in the test listed under Oryctolagus cuniculus of 75 nM.
In the case of `Cc1nc2cnccc2n1CC1CCN(C(=O)/C=C(/c2ccccc2)c2ccc(N)cc2)CC1`, the ED50 in the test listed under Rattus norvegicus [1] was 0.029 mg/kg. In addition, in the test listed under Oryctolagus cuniculus, half-maximal inhibition (IC50) required 8 nM.
For the molecule `Cc1nc2cnccc2n1CC1CCN(C(=O)NC(C)c2ccc(N)cc2)CC1` (stereo unspecified), the IC50 in the test listed under Oryctolagus cuniculus was 1600 nM.
For `Cc1nc2cnccc2n1Cc1ccc(S(=O)(=O)N(C)[C@@H](CC(C)C)C(=O)NCc2cccc(N)c2)cc1`, in the test on Rattus norvegicus [2], the ED50 was found to be 0.28 mg/kg. The same molecule returned an IC50 in the test listed under Oryctolagus cuniculus of 250 nM.
